Assay results from ChEMBL document CHEMBL1131139, “Synthesis and antibacterial activity of ketolides (6-O-methyl-3-oxoerythromycin derivatives): a new class of antibacterials highly potent against macrolide-resistant and -susceptible respiratory pathogens” (1998).
Converted amounts (≈) assume the structure as drawn.

Key:
Haemophilus influenzae [1] = assay: In vitro inhibitory activity against Haemophilus influenzae (351CB12); type: functional
Outline: (§1)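 Two-fold agar dilution on Mueller-Hinton agar (pH 7.4). Inoculum from overnight plate cultures suspended in Mueller-Hinton broth, adjusted to 10^9 CFU/mL, diluted 1:200 and spotted by multipoint inoculator at about 10^4 CFU/spot. Plates incubated 37 °C for 20 h. MIC taken as lowest concentration with no visible growth.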

Escherichia coli = assay: In vitro inhibitory activity against Escherichia coli (250 UC5); type: functional; outline: as §1
Streptococcus pneumoniae [2] = assay: In vitro inhibitory activity against Streptococcus pneumoniae (EryRc 030SJ1); type: functional; outline: as §1
Streptococcus pyogenes [3] = assay: In vitro inhibitory activity against Streptococcus pyogenes (02A1UC1); type: functional; outline: as §1
Staphylococcus aureus [4] = assay: In vitro inhibitory activity against Staphylococcus aureus (EryRi 011GO25i); type: functional; outline: as §1
[5] = test system: Staphylococcus epidermidis; assay: In vitro inhibitory activity against Staphylococcus epidermidis (EryRc 011CB2)
Streptococcus pneumoniae [6] = assay: In vitro inhibitory activity against Streptococcus pneumoniae (032UC1); type: functional; outline: as §1
Staphylococcus aureus [7] = assay: In vitro inhibitory activity against Staphylococcus aureus (011UC4); type: functional; outline: as §1
[8] = test system: Staphylococcus epidermidis; assay: In vitro inhibitory activity against Staphylococcus epidermidis (EryRi 012GO11i); type: functional; outline: as §1
Streptococcus pneumoniae [9] = assay: In vitro inhibitory activity against Streptococcus pneumoniae (EryRi 030SJ5i); type: functional; outline: as §1
Haemophilus influenzae [10] = assay: In vitro inhibitory activity against Haemophilus influenzae (351HT3); type: functional; outline: as §1
[11] = In vitro inhibitory activity against Pneumococci PenR (65); type: functional
Streptococcus pneumoniae [12] = assay: In Vivo evaluation for its effective dose against Streptococcus pneumoniae (030MV2 EryRc); type: functional
Outline: (§2)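 Male Charles River CD1 mice, 20-22 g, 10 per dose group, infected intraperitoneally with 0.5 mL diluted overnight broth culture (physiological buffer or 5% hog mucine) at 10-100 times the minimal lethal dose. Compound suspended in carboxymethylcellulose, 0.5 mL given orally immediately and 4 h postinfection. Survival followed 8-10 days; ED50 (unitary dose protecting 50% from death) by Litchfield-Wilcoxon probit method.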

Staphylococcus aureus [13] = assay: In Vivo evaluation for its effective dose against Staphylococcus aureus (011GO25 EryRi.; type: functional; outline: as §2
Streptococcus sp. [14] = assay: In vitro inhibitory activity against Streptococci EryR (27); type: functional
Streptococcus pneumoniae [15] = assay: In Vivo evaluation for its effective dose against Streptococcus pneumoniae (030SJ1 EryRc); type: functional; outline: as §2
[16] = In vitro inhibitory activity against Pneumococci EryRc (34); type: functional
Haemophilus influenzae [17] = assay: In Vivo evaluation for its effective dose against Haemophilus influenzae (351TO19 AmpR beta (-)); type: functional; outline: as §2
Streptococcus pneumoniae [18] = assay: In Vivo evaluation for its effective dose against Streptococcus pneumoniae (030SJ6 EryRc); type: functional; outline: as §2
Haemophilus influenzae [19] = assay: In Vivo evaluation for its effective dose against Haemophilus influenzae (351RD7 AmpR beta (+)); type: functional; outline: as §2
Streptococcus pneumoniae [20] = assay: In Vivo evaluation for its effective dose against Streptococcus pneumoniae (030RO1 EryRi); type: functional; outline: as §2
Haemophilus [21] = assay: In vitro inhibitory activity against Haemophilus AmpS (43); type: functional
Staphylococcus aureus [22] = assay: In vitro inhibitory activity against Staphylococcus aureus (EryRc 011CB20); type: functional; outline: as §1
Streptococcus sp. [23] = assay: In vitro inhibitory activity against Streptococci EryRi (98); type: functional
Haemophilus [24] = assay: In vitro inhibitory activity against Haemophilus AmpR (37); type: functional
Enterococcus [25] = assay: In vitro inhibitory activity against enterococci EryRc (13); type: functional
Enterococcus [26] = assay: In vitro inhibitory activity against enterococci EryRi (19); type: functional
Streptococcus pneumoniae [27] = assay: In Vivo evaluation for its effective dose against Streptococcus pneumoniae (032UC1); type: functional; outline: as §2
Streptococcus pneumoniae [28] = assay: In Vivo evaluation for its effective dose against Streptococcus pneumoniae (030Cr29 EryRc); type: functional; outline: as §2
Haemophilus influenzae [29] = assay: In Vivo evaluation for its effective dose against Haemophilus influenzae (351GR1); type: functional; outline: as §2
Streptococcus pyogenes [30] = assay: In Vivo evaluation for its effective dose against Streptococcus pyogenes (02A1UC1); type: functional; outline: as §2
Staphylococcus sp. = assay: In vitro inhibitory activity against Staphylococci EryRi (65); type: functional
Staphylococcus aureus [31] = assay: In Vivo evaluation for its effective dose against Staphylococcus aureus (011UC4).; type: functional; outline: as §2

SMILES: CC[C@H]1OC(=O)[C@H](C)C(=O)[C@H](C)[C@@H](O[C@@H]2O[C@H](C)C[C@H](N(C)C)[C@H]2O)[C@](C)(OC)C[C@@H](C)C(=O)[C@H](C)[C@H]2N(CCCCc3ccnc4ccccc34)C(=O)O[C@]12C
- MIC (Haemophilus influenzae [1]): 1.2 µg/mL (≈ 1.51 µM)
- MIC (Escherichia coli): 40 µg/mL (≈ 50.3 µM)
- MIC (Streptococcus pneumoniae [2]): 1.2 µg/mL (≈ 1.51 µM)
- MIC (Streptococcus pyogenes [3]): 0.02 µg/mL (≈ 0.0251 µM)
- MIC (Staphylococcus aureus [4]): 0.08 µg/mL (≈ 0.101 µM)
- MIC [5]: 40 µg/mL (≈ 50.3 µM)
- MIC (Streptococcus pneumoniae [6]): 0.02 µg/mL (≈ 0.0251 µM)
- MIC (Staphylococcus aureus [7]): 0.04 µg/mL (≈ 0.0503 µM)
- MIC [8]: 0.15 µg/mL (≈ 0.188 µM)
- MIC (Streptococcus pneumoniae [9]): 0.02 µg/mL (≈ 0.0251 µM)
- MIC (Haemophilus influenzae [10]): 1.2 µg/mL (≈ 1.51 µM)

SMILES: CC[C@H]1OC(=O)[C@H](C)[C@@H](O[C@H]2C[C@@](C)(OC)[C@@H](O)[C@H](C)O2)[C@H](C)[C@@H](O[C@@H]2O[C@H](C)C[C@H](N(C)C)[C@H]2O)[C@](C)(O)C[C@@H](C)CN(C)[C@H](C)[C@@H](O)[C@]1(C)O [AZITHROMYCIN]
- MIC50 [11]: 2.5 µg/mL (≈ 3.34 µM)
- MIC90 [11]: 40 µg/mL (≈ 53.4 µM)
- ED50 (Streptococcus pneumoniae [12]): > 100 mg/kg
- ED50 (Staphylococcus aureus [13]): > 100 mg/kg
- MIC50 (Streptococcus sp. [14]): 10 µg/mL (≈ 13.4 µM)
- MIC90 (Streptococcus sp. [14]): 40 µg/mL (≈ 53.4 µM)
- MIC (Haemophilus influenzae [1]): 1.2 µg/mL (≈ 1.6 µM)
- ED50 (Streptococcus pneumoniae [15]): > 100 mg/kg
- MIC (Escherichia coli): 20 µg/mL (≈ 26.7 µM)
- MIC50 [16]: 40 µg/mL (≈ 53.4 µM)
- MIC90 [16]: 40 µg/mL (≈ 53.4 µM)
- ED50 (Haemophilus influenzae [17]): 368 mg/kg
- ED50 (Streptococcus pneumoniae [18]): > 100 mg/kg
- MIC (Streptococcus pneumoniae [2]): 40 µg/mL (≈ 53.4 µM)
- MIC (Streptococcus pyogenes [3]): 0.6 µg/mL (≈ 0.801 µM)
- MIC (Staphylococcus aureus [4]): 40 µg/mL (≈ 53.4 µM)
- ED50 (Haemophilus influenzae [19]): 117 mg/kg
- ED50 (Streptococcus pneumoniae [20]): > 100 mg/kg
- MIC50 (Haemophilus [21]): 0.15 µg/mL (≈ 0.2 µM)
- MIC90 (Haemophilus [21]): 1.2 µg/mL (≈ 1.6 µM)
- MIC (Staphylococcus aureus [22]): 40 µg/mL (≈ 53.4 µM)
- MIC50 (Streptococcus sp. [23]): 40 µg/mL (≈ 53.4 µM)
- MIC90 (Streptococcus sp. [23]): 40 µg/mL (≈ 53.4 µM)
- MIC50 (Haemophilus [24]): 0.3 µg/mL (≈ 0.401 µM)
- MIC90 (Haemophilus [24]): 1.2 µg/mL (≈ 1.6 µM)
- MIC (Streptococcus pneumoniae [6]): 0.15 µg/mL (≈ 0.2 µM)
- MIC50 (Enterococcus [25]): 10 µg/mL (≈ 13.4 µM)
- MIC90 (Enterococcus [25]): 40 µg/mL (≈ 53.4 µM)
- MIC50 (Enterococcus [26]): 40 µg/mL (≈ 53.4 µM)
- MIC90 (Enterococcus [26]): 40 µg/mL (≈ 53.4 µM)
- MIC (Staphylococcus aureus [7]): 0.3 µg/mL (≈ 0.401 µM)
- ED50 (Streptococcus pneumoniae [27]): > 50 mg/kg
- ED50 (Streptococcus pneumoniae [28]): > 100 mg/kg
- MIC [8]: 40 µg/mL (≈ 53.4 µM)
- MIC (Streptococcus pneumoniae [9]): 40 µg/mL (≈ 53.4 µM)
- MIC (Haemophilus influenzae [10]): 1.2 µg/mL (≈ 1.6 µM)
- ED50 (Haemophilus influenzae [29]): 109 mg/kg
- ED50 (Streptococcus pyogenes [30]): 16 mg/kg
- MIC50 (Staphylococcus sp.): 40 µg/mL (≈ 53.4 µM)
- MIC90 (Staphylococcus sp.): 40 µg/mL (≈ 53.4 µM)
- ED50 (Staphylococcus aureus [31]): 60 mg/kg
